Measured values taken from ChEMBL document CHEMBL4229389, “Synthesis and biological evaluation of clovamide analogues as potent anti-neuroinflammatory agents in vitro and in vivo” (Eur J Med Chem, 2018).
The source made the active and inactive calls. The rule behind the calls is not given here.

Key:
BV-2 [1] = experiment: Anti-neuroinflammatory activity in […] assessed as reduction in LPS-induced NO production at 10 uM preincubated for 4 hrs followed by LPS stimulation for 24 hrs by Griess assay relative to control; format: functional; conditions: for inhibition at 10 µM: Mus musculus
Method in brief: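 Mouse microglial BV-2 cells in DMEM with 10% FBS. Pretreated at 10 µM for 4 h, then LPS 500 ng/mL for 24 h. Nitrite in supernatant measured with Griess reagent at 540 nm. Means ± S.E.M., n=3.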

BV-2 [2] = experiment: Anti-neuroinflammatory activity in […] assessed as reduction in LPS-induced NO production preincubated for 4 hrs followed by LPS stimulation for 24 hrs by Griess assay; format: functional, cell-based; conditions: Mus musculus
Method in brief: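 BV-2 cells pretreated 4 h over 0.78-100 µM (twofold series), then LPS 500 ng/mL for 24 h. Supernatant mixed 1:1 with Griess reagent, A540, against NaNO2 standard curve. IC50 by curve fitting; mean ± S.E.M. of three experiments.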

[3] = Cytotoxicity against […] assessed as reduction in cell viability after 24 hrs by MTT assay; format: cell-based, BV-2; conditions: BV2 cells
Method in brief: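 BV-2 cells at 5 × 10^3/well, grown 12 h, then exposed to 1-100 µM for 24 h. MTT at 0.5 mg/mL final for 4 h at 37 ℃. Formazan dissolved in DMSO and read at 490 nm. CC50 as mean ± S.E.M. of three experiments.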

[4] = target: Nitric oxide synthase, inducible (Mus musculus) (UniProt P29477); experiment: Inhibition of LPS-induced iNOS in mouse BV2 cells after 4 hrs by DAF-FMDA dye-based fluorescence assay
BV-2 [5] = experiment: Anti-neuroinflammatory activity in […] assessed as reduction in LPS-induced COX-2 expression preincubated for 2 hrs followed by LPS stimulation for 24 hrs by Western blot analysis; format: functional, cell-based
Method in brief: (§1)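 BV-2 cells at 5 × 10^5/well, pretreated at 1, 10 or 20 µM, then LPS 500 ng/mL. Lysed in RIPA with protease/phosphatase inhibitors. 30 µg protein blotted with primary antibodies 1:1000 and HRP secondary 1:5000, ECL detection. β-actin as loading control. Expressed as fold of control; at least three independent experiments, each in duplicate.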

BV-2 [6] = experiment: Anti-neuroinflammatory activity in […] assessed as reduction in LPS-induced IL-1beta expression preincubated for 2 hrs followed by LPS stimulation for 24 hrs by Western blot analysis; format: functional, cell-based; method in brief: as §1
BV-2 [7] = experiment: Anti-neuroinflammatory activity in […] assessed as reduction in LPS-induced TNF-alpha expression preincubated for 2 hrs followed by LPS stimulation for 24 hrs by Western blot analysis; format: functional, cell-based; method in brief: as §1
BV-2 [8] = experiment: Anti-neuroinflammatory activity in […] assessed as reduction in LPS-induced iNOS expression preincubated for 2 hrs followed by LPS stimulation for 24 hrs by Western blot analysis; format: functional, cell-based; method in brief: as §1
Mus musculus [9] = experiment: Anti-neuroinflammatory activity in MPTP-induced C57BL/6 mouse assessed as alleviation of functional behaviour impairment at 10 mg/kg, po pre-treated daily for 7 days followed by 4 times MPTP addition at 2 hrs intervals and measured after 4 to 72 hrs post MPTP injection by rota rod test; format: organism-based
Method in brief: (§2)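 Male C57BL/6 mice, 7-8 weeks, 20-22 g, 8 per group. Pretrained 3 days on rota-rod, up to 25 rpm, to stay on 180 s. Dosed i.g. at 10 or 20 mg/kg daily for 7 days in 0.5% methylcellulose with 1% Tween 80, vehicle for controls. Then 4 i.p. MPTP injections (20 mg/kg) at 2-h intervals. Tested at 4, 24, 48 and 72 h; mean of three runs.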

Mus musculus [10] = experiment: Anti-neuroinflammatory activity in MPTP-induced C57BL/6 mouse assessed as alleviation of functional behaviour impairment at 20 mg/kg, po pre-treated daily for 7 days followed by 4 times MPTP addition at 2 hrs intervals and measured after 4 to 72 hrs post MPTP injection by rota rod test; format: organism-based; method in brief: as §2
Mus musculus [11] = experiment: (§3) Anti-neuroinflammatory activity in MPTP-induced C57BL/6 mouse assessed as increase in tyrosine hydroxylase positive cells in substantia nigra at 10 to 20 mg/kg, po pre-treated daily for 7 days followed by 4 times MPTP addition at 2 hrs intervals and measured after 4 to 72 hrs post MPTP injection by DAB staining based immunohistochemistry method; format: functional, organism-based
Mus musculus [12] = experiment: as §3, with “striatum” for “substantia nigra”; format: functional, organism-based
Mus musculus [13] = experiment: (§4) Anti-neuroinflammatory activity in MPTP-induced C57BL/6 mouse assessed as reduction in astroglial activation by measuring increase in glial fibrillary acidic protein expression in substantia nigra at 10 to 20 mg/kg, po pre-treated daily for 7 days followed by 4 times MPTP addition at 2 hrs intervals and measured after 4 to 72 hrs post MPTP injection by DAB staining based immunohistochemistry method; format: functional, organism-based
Mus musculus [14] = experiment: as §4, with “striatum” for “substantia nigra”; format: functional, organism-based
[15] = target: Transcription factor p65 (Mus musculus) (UniProt Q04207); experiment: Inhibition of LPS-induced nuclear translocation of NF-kappaB-p65 in mouse BV2 cells at 1 to 20 uM preincubated for 2 hrs followed by LPS stimulation for 2 hrs by Western blot analysis
Transcription factor p65 (Mus musculus), sequence (Q04207 whole entry, looked up): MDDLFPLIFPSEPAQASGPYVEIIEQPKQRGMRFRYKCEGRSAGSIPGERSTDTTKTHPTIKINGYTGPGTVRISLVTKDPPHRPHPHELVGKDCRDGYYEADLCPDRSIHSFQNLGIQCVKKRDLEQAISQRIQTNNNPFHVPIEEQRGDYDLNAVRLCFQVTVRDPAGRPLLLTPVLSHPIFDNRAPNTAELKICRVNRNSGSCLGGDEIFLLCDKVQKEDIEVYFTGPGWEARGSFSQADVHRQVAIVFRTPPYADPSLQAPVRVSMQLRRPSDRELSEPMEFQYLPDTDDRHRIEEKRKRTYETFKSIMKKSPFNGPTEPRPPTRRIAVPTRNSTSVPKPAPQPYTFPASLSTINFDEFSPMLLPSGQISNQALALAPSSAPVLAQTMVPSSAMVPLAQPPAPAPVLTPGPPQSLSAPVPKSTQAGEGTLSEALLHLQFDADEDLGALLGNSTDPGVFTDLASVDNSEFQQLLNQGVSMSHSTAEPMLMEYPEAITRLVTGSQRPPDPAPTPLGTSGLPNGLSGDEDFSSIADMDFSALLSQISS

Nitric oxide synthase, inducible (Mus musculus), sequence (P29477 whole entry, looked up): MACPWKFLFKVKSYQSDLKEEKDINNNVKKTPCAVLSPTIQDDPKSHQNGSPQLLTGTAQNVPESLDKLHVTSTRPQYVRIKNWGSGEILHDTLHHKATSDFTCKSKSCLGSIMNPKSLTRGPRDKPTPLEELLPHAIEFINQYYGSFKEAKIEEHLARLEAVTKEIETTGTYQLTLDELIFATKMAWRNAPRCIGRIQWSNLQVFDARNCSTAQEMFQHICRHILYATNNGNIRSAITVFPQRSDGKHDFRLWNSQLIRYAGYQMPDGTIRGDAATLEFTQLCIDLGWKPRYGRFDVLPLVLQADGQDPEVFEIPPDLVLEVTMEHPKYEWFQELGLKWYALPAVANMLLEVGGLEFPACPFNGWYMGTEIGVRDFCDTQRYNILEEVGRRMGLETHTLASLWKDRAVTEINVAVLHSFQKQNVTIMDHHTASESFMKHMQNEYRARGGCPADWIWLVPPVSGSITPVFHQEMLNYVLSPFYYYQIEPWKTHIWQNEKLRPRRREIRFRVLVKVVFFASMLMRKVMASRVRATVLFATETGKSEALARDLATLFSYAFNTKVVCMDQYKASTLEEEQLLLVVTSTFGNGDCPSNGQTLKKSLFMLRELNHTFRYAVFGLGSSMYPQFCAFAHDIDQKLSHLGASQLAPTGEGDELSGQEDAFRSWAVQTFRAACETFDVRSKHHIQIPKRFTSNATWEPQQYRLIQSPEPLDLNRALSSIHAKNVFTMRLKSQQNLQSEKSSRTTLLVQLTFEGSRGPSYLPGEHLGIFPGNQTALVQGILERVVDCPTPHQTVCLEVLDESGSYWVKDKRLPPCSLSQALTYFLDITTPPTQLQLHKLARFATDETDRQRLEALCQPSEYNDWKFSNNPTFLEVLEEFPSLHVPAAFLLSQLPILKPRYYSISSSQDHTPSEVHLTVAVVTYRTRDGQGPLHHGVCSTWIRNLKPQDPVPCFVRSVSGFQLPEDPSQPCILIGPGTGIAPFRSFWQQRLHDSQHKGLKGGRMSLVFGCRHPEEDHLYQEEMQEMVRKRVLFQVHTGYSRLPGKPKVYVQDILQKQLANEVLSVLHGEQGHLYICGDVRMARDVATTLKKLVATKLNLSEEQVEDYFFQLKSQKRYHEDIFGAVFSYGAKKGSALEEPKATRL

SMILES: O=C(/C=C/c1cccc(O)c1)N[C@@H](Cc1ccccc1)C(=O)O
- inhibition at 10 µM (BV-2 [1]): > 50%
- IC50 (BV-2 [2]): 15.3 µM
- CC50 at 24 h [3]: > 100 µM
- IC50 [4]: 29.2 µM

SMILES: O=C(O)C[C@H](NC(=O)/C=C/c1ccc(O)cc1)C(=O)O
- inhibition (BV-2 [1]): Active

SMILES: COc1cc(/C=C/C(=O)N[C@@H](CCC(=O)O)C(=O)O)ccc1O
- inhibition (BV-2 [1]): Active

SMILES: COC(=O)CC[C@H](NC(=O)/C=C/c1ccccc1)C(=O)OC
- inhibition (BV-2 [1]): Active

SMILES: COC(=O)[C@H](Cc1ccccc1)NC(=O)/C=C/c1ccc(O)c(OC)c1
- inhibition (BV-2 [1]): Active

SMILES: COC(=O)CC[C@H](NC(=O)/C=C/c1ccc(O)c(OC)c1)C(=O)OC
- inhibition (BV-2 [1]): Active

SMILES: O=C(/C=C/c1ccc(O)cc1)N[C@@H](Cc1ccc(O)cc1)C(=O)O
- inhibition at 10 µM (BV-2 [1]): > 50%
- IC50 (BV-2 [2]): 3.4 µM
- CC50 at 24 h [3]: > 100 µM
- IC50 [4]: 2.1 µM

SMILES: COc1cc(/C=C/C(=O)N[C@@H](Cc2ccccc2)C(=O)O)ccc1O
- inhibition at 10 µM (BV-2 [1]): > 50%
- IC50 (BV-2 [2]): 4.41 µM
- CC50 at 24 h [3]: > 100 µM
- IC50 [4]: 2.98 µM

SMILES: COC(=O)[C@H](Cc1ccc(O)cc1)NC(=O)/C=C/c1ccc(O)c(OC)c1
- inhibition (BV-2 [1]): Active

SMILES: O=C(/C=C/c1ccccc1)N[C@@H](Cc1ccc(O)cc1)C(=O)O
- inhibition (BV-2 [1]): Active

SMILES: COC(=O)C[C@H](NC(=O)/C=C/c1cccc(O)c1)C(=O)OC
- inhibition (BV-2 [1]): Active

SMILES: COC(=O)[C@H](Cc1ccccc1)NC(=O)/C=C/c1ccc(O)cc1
- inhibition (BV-2 [1]): Active

SMILES: COC(=O)C[C@H](NC(=O)/C=C/c1ccc(O)cc1)C(=O)OC
- inhibition (BV-2 [1]): Active

SMILES: O=C(O)C[C@H](NC(=O)/C=C/c1cccc(O)c1)C(=O)O
- inhibition (BV-2 [1]): Active

SMILES: COC(=O)[C@H](Cc1ccc(O)cc1)NC(=O)/C=C/c1ccccc1
- inhibition (BV-2 [1]): Active

SMILES: COC(=O)CC[C@H](NC(=O)/C=C/c1cccc(O)c1)C(=O)OC
- inhibition (BV-2 [1]): Active

SMILES: COC(=O)[C@H](Cc1ccc(O)cc1)NC(=O)/C=C/c1ccc(O)cc1
- inhibition (BV-2 [1]): Active

SMILES: COc1cc(/C=C/C(=O)N[C@@H](Cc2ccc(O)cc2)C(=O)O)ccc1O
- inhibition at 10 µM (BV-2 [1]): > 50%
- IC50 (BV-2 [2]): 2.67 µM
- CC50 at 24 h [3]: > 100 µM
- Activity (BV-2 [5]): Dose-dependent effect
- Activity (BV-2 [6]): Dose-dependent effect
- Activity (BV-2 [7]): Dose-dependent effect
- Activity (BV-2 [8]): Dose-dependent effect
- Activity (Mus musculus [9]): Active
- Activity (Mus musculus [10]): Active
- Activity (Mus musculus [11]): Active
- Activity (Mus musculus [12]): Active
- Activity (Mus musculus [13]): Active
- Activity (Mus musculus [14]): Active
- IC50 [4]: 1.01 µM
- inhibition [15]: Active

SMILES: O=C(/C=C/c1ccc(O)cc1)N[C@@H](Cc1ccccc1)C(=O)O
- inhibition at 10 µM (BV-2 [1]): > 50%
- IC50 (BV-2 [2]): 10.4 µM
- CC50 at 24 h [3]: > 100 µM
- IC50 [4]: 8.45 µM

SMILES: O=C(/C=C/c1ccccc1)N[C@@H](Cc1ccccc1)C(=O)O
- inhibition at 10 µM (BV-2 [1]): > 50%
- IC50 (BV-2 [2]): 26.4 µM
- CC50 at 24 h [3]: > 100 µM
- IC50 [4]: 18.9 µM

SMILES: COC(=O)[C@H](Cc1ccccc1)NC(=O)/C=C/c1cccc(O)c1
- inhibition (BV-2 [1]): Active

SMILES: O=C(/C=C/c1cccc(O)c1)N[C@@H](Cc1ccc(O)cc1)C(=O)O
- inhibition (BV-2 [1]): Active

SMILES: COC(=O)[C@H](Cc1ccc(O)cc1)NC(=O)/C=C/c1cccc(O)c1
- inhibition (BV-2 [1]): Active

SMILES: O=C(O)CC[C@H](NC(=O)/C=C/c1ccccc1)C(=O)O
- inhibition (BV-2 [1]): Active

SMILES: COC(=O)[C@H](Cc1ccccc1)NC(=O)/C=C/c1ccccc1
- inhibition (BV-2 [1]): Active

SMILES: O=C(O)CC[C@H](NC(=O)/C=C/c1cccc(O)c1)C(=O)O
- inhibition (BV-2 [1]): Active
